Hit rate of the full screen: of about 2,500 compounds, about 460 (18%) were called active.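 Rule for the calls: active = mean activation above a cutoff of low control average plus 3 SD from the earlier screen (cut at about 12% in these data); inactive = the rest.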 These entries were drawn from the full list.
Assay: compound fluorescence interference without thin filaments, confirmation, artefact control for cardiac RTF calcium sensitizer project, biochemical (AID 504382)
Conditions: IANBD fluorescence interference counterscreen, buffer, EC20 Ca2+; at 7.2 µM; hits give high values; scaled: EC20 calcium 0, EC100 calcium 100
Summary of the method: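 Doses – one dose of 7.2 µM, 0.7% DMSO · Buffer or medium – MOPS/KCl/MgCl2/EGTA/NTA/DTT buffer, pH 7.2 · Probe or stimulus – Ca2+ fixed at EC20, 0.472 mM · Measured by – fluorescence intensity, excitation 480 nm, emission 540 nm · Read-out – fluorescence interference versus control range · Timing – 15 min compound exposure at 25 °C · Replication – triplicate wells per compound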
For c1ccc(Cn2c(-c3ccccc3)nc3nc4ccccc4nc32)cc1, the fluorescence artifact activation was 6.17% (inactive).
For CC1CCCCC1NS(=O)(=O)CCNC(=O)c1ccccc1 (stereo not given), the fluorescence artifact activation was -0.01% (inactive).
With CCN(CC)c1ccc(/C=C(\C#N)C(N)=S)cc1 the fluorescence artifact activation was 16.2% (active).
For CCNC(=S)NNC(=O)CCn1cc(C)cn1, the fluorescence artifact activation was -0.01% (inactive).
With CCCCN1C(=O)/C(=C/C=C2\Oc3ccccc3N2CC)SC1=S the fluorescence artifact activation was 16.6% (active).
In the case of N=C1c2ccccc2CN1c1ccc(S(=O)(=O)N2CCCCC2)cc1, the fluorescence artifact activation was 9.61% (inactive).
With CN(N=Nc1nc[nH]c1C(=O)NN)C1CCCCC1 the fluorescence artifact activation was 0.38% (inactive).
For COc1ccc(N/C=C2\C(=O)CCc3c2oc2cc(Cl)c(O)c(Cl)c32)cc1, the fluorescence artifact activation was 12.7% (active).
In the case of O=c1[nH]c2ccccc2nc1/C=C/c1ccccc1, the fluorescence artifact activation was 119% (active).
In the case of CN(C)c1ccc(/C=C(/C#N)C(=O)Nc2nc3c(s2)CCN(Cc2ccccc2)C3)cc1, the fluorescence artifact activation was 0.06% (inactive).
In the case of CC(=O)Nc1sc2c(c1-c1nc3ccccc3s1)CN(C(C)C)CC2, the fluorescence artifact activation was -0.08% (inactive).
For Cc1ccc(/C=C2\CCC3=C2OC(N)=C(C#N)C3c2ccc(C)cc2)cc1 (stereo not given), the fluorescence artifact activation was 0.12% (inactive).
For Cn1cc(/C=C2\SC(=S)N(N3CCOCC3)C2=O)c2ccccc21, the fluorescence artifact activation was 0.4% (inactive).
With Cc1cc(-n2c(=O)c(C#N)cc3c(=O)n4ccccc4nc32)no1 the fluorescence artifact activation was 0.34% (inactive).
For O=C(COC(=O)C1(c2ccccc2F)CCCC1)Nc1ncc(C(F)(F)F)cc1Cl, the fluorescence artifact activation was -0.01% (inactive).
For O=C(c1cn(-c2ccccc2)nc1-c1ccc(Br)cc1)N1CCOCC1, the fluorescence artifact activation was 0.32% (inactive).
For CN(C)S(=O)(=O)c1ccc(C(=O)Oc2cc(=O)[nH]c3ccccc23)cc1, the fluorescence artifact activation was 0.2% (inactive).
For O=C1c2ccccc2C(=O)N1c1ccc(Cc2ccncc2)cc1, the fluorescence artifact activation was 5.28% (inactive).
With CCCNC(=O)Cn1c(=O)/c(=C/c2ccc(-c3ccc([N+](=O)[O-])cc3)o2)s/c1=C\C(=O)C(C)(C)C the fluorescence artifact activation was 10.3% (inactive).
For O=S(=O)(/C=C/c1ccccc1)N1CCc2ccccc2C1, the fluorescence artifact activation was 0.07% (inactive).
In the case of CCOC(=O)CCc1c(C)nc(-n2[nH]c(C)c(CCO)c2=O)[nH]c1=O, the fluorescence artifact activation was 0.03% (inactive).
For COc1ccccc1N1CCN(c2ccc([N+](=O)[O-])cc2Cl)CC1, the fluorescence artifact activation was 18.9% (active).
For CCOCCCNS(=O)(=O)c1ccc(NC(=O)c2ccc(OC)c([N+](=O)[O-])c2)cc1, the fluorescence artifact activation was 0.52% (inactive).
In the case of COc1ccc(/C=N/Nc2ncc(C(F)(F)F)cc2Cl)cc1OC, the fluorescence artifact activation was -0.02% (inactive).
For CCc1ccc(C(C)NC(=O)c2ncn[nH]2)cc1 (stereo not given), the fluorescence artifact activation was 2.22% (inactive).

— PubChem BioAssay AID504382 (The Scripps Research Institute Molecular Screening Center, 2011)
